Results from PubChem BioAssay AID651922 (Vanderbilt Specialized Chemistry Center, 2012).
Activity calls are given as the source filed them. No rule for the calls is given here.

Target: Muscarinic acetylcholine receptor M3 (Homo sapiens) (UniProt P20309)
Test: ACh response enhancement at M3 – CHO cells, human M3, selectivity assay for M5 PAM project (AID 651922)
Conditions: CHO-K1 hM3, Fluo-4 calcium flux, ACh EC20 potentiation; series mostly up to 30 µM
Summary of the method: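 System: CHO-K1 cells stably expressing human M3 muscarinic receptor, Fluo-4 loaded; compound dosing: final DMSO 0.3% in assay wells; schedule: dye loading 45-60 min at 37 °C before assay; technique: Fluo-4 fluorescence calcium mobilization measurement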

Chain of Muscarinic acetylcholine receptor M3 (Homo sapiens) (P20309 whole entry, looked up): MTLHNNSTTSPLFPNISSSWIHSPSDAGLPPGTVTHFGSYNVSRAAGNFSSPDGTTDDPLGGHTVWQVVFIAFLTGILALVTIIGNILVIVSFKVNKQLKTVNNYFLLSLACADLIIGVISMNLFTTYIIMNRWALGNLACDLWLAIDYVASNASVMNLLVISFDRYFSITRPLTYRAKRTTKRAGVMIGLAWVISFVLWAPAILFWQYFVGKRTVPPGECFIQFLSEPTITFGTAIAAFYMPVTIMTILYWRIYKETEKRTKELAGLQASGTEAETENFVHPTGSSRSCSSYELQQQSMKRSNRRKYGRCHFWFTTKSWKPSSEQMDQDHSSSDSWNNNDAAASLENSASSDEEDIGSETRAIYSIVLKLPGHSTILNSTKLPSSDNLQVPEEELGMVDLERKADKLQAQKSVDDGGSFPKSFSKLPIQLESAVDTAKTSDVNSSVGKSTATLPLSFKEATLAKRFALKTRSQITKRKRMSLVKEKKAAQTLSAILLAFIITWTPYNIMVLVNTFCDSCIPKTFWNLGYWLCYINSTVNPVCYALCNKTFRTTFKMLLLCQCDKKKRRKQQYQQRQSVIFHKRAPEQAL

SMILES: O=C1C(=O)N(CCOc2ccccc2)c2ccc(OC(F)(F)F)cc21
- outcome: inactive
